From ChEMBL document CHEMBL4371078, “N-Naphthoyl-substituted indole thio-barbituric acid analogs inhibit the helicase activity of the hepatitis C virus NS3” (Bioorg Med Chem Lett, 2019)
Active and inactive are the calls of the source. The calls are words filed in the database; no cut-off is given here.

Legend:
[1] = tested on: Hepatitis C virus subtype 1b; test: Inhibition of recombinant full length HCV genotype 1b NS3 helicase activity assessed as reduction in radiolabeled 38 bp dsRNA substrate unwinding t 25 uM preincubated for 20 mins followed by MgCl2/ATP addition and measured up to 4 mins by PAGE based phosphor imaging analysis relative to control
Summary of the method: (§1)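 Polyacrylamide gel unwinding of a radiolabelled 38 bp duplex RNA by recombinant NS3 with compound at 25 µM. Radioactivity at time points from triplicate experiments was averaged and fit to a single exponential to give rate constants.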

[2] = tested on: Hepatitis C virus subtype 1b; test: (§2) Inhibition of recombinant full length HCV genotype 1b NS3 helicase activity assessed as reduction in radiolabeled dsDNA substrate unwinding by measuring unwinding rate constant at 25 uM preincubated for 5 mins followed by MgCl2/ATP addition and measured up to 50 mins by PAGE based phosphor imaging analysis (reference value: 0.039 +/- 0.002 /min)
Summary of the method: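 Gel-based unwinding of 2 nM radiolabelled duplex DNA by 100 nM recombinant NS3 with excess ATP. Compound was present at 25 µM. Unwound fraction was quantified at time points and fit to a single exponential for the rate constant. Triplicate experiments were averaged.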

[3] = (§3) Inhibition of recombinant full length HCV genotype 1b NS3 helicase activity assessed as reduction in 5'-FAM labeled dsDNA substrate unwinding preincubated for 10 mins followed by MgCl2/ATP addition and measured after 30 mins by real-time fluorescence assay; design: species or system Hepatitis C virus subtype 1b
Summary of the method: (§4)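 Real-time plate unwinding of a FAM-labelled duplex DNA by full-length recombinant NS3 with saturating ATP and Mg2+, read as the fluorescence increase. Compounds were dosed over a range to derive an IC50.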

[4] = tested on: Hepatitis C virus subtype 1b; test: as §3; summary of the method: as §4
[5] = tested on: Hepatitis C virus subtype 1b; test: Inhibition of polyU RNA-stimulated recombinant full length HCV genotype 1b NS3 ATPase activity assessed as Kcat for substrate at 25 uM in presence of 5 mM ATP measured for 1 min by pyruvate kinase/ lactate dehydrogenase enzyme coupled spectrophotometric method (reference value: 68 /s)
[6] = Inhibition of recombinant full length HCV genotype 1b NS3 interaction with 3'-FAM labeled ssDNA assessed as Kd for NS3-ssDNA complex at 25 uM by fluorescence polarization assay (reference value: 3.3 +/- 0.2 nM); design: species or system Hepatitis C virus subtype 1b
[7] = tested on: Hepatitis C virus subtype 1b; test: Inhibition of recombinant full length HCV genotype 1b NS3 helicase activity assessed as reduction in 5'-FAM labeled dsDNA substrate unwinding at 30 uM preincubated for 10 mins followed by MgCl2/ATP addition and measured after 30 mins by real-time fluorescence assay
Summary of the method: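 96-well real-time unwinding of a fluorescently labelled duplex DNA by full-length recombinant NS3 with saturating ATP and Mg2+. Read-out was the increase in FAM fluorescence. Compounds were tested at 30 µM in 5% DMSO. Unwinding rates were normalized to DMSO controls. Values are the mean ± standard deviation of triplicate measurements.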

Hepacivirus hominis [8] = test: Inhibition of HCV NS3/4A protease activity at 25 uM using Ac-Asp-Glu-Asp-EDANS-Glu-Glu-Abu-L-Lactoyl-Ser-Lys DABCYL-NH2 as substrate measured for 30 mins by fluorescence assay
Summary of the method: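 NS3–4A protease activity read by fluorescence of the internally quenched EDANS/DABCYL peptide after cleavage. Compounds were tested at 25 µM, with telaprevir at 10 µM as the positive control. Activities were normalized. Values are the mean ± standard deviation of triplicate measurements.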

[9] = tested on: Hepatitis C virus subtype 1b; test: Inhibition of polyU RNA-stimulated recombinant full length HCV genotype 1b NS3 ATPase activity assessed as Km for substrate at 25 uM in presence of 5 mM ATP measured for 1 min by pyruvate kinase/ lactate dehydrogenase enzyme coupled spectrophotometric method (reference value: 0.41 mM)
[10] = tested on: Hepatitis C virus subtype 1b; test: as §2, with “radiolabeled 38 bp dsRNA” for “radiolabeled dsDNA”, “for 20” for “for 5”, “to 4” for “to 50”, “value: 1.84” for “value: 0.039”, “+/- 0.19” for “+/- 0.002”; summary of the method: as §1
Hepacivirus hominis [11] = test: Inhibition of HCV NS3/4A protease activity at 10 uM using Ac-Asp-Glu-Asp-EDANS-Glu-Glu-Abu-L-Lactoyl-Ser-Lys DABCYL-NH2 as substrate measured for 30 mins by fluorescence assay relative to control
Summary of the method: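 Recombinant HCV NS3–4A with full protease activity, incubated with the internally quenched EDANS/DABCYL peptide substrate; cleavage read as the rise in fluorescence. Activities were normalized to control and given as mean ± standard deviation of triplicate measurements.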

SMILES | inhibition [1] | K [2] | IC50 [3] | inhibition [4] | kcat [5] | Kd [6] | inhibition [7] | inhibition (Hepacivirus hominis [8]) | Km [9] | K [10] | inhibition (Hepacivirus hominis [11])
O=C1NC(=S)NC(=O)C1=Cc1cn(C(=O)c2ccc3ccccc3c2)c2ccccc12 | 50% | 0.018 min⁻¹ | 21.6 µM | Dose-dependent effect | 65.3 s⁻¹ | 0.0031 µM | Active | inactive | 480 µM | 1.81 min⁻¹ | –
O=C1NC(=S)NC(=O)C1=Cc1cn(C(=O)c2cccc3ccccc23)c2ccc(Cl)cc12 | – | – | – | – | – | – | inactive | – | – | – | –
COc1ccc2c(c1)c(C=C1C(=O)NC(=S)NC1=O)cn2C(=O)c1cccc2ccccc12 | 50% | 0.024 min⁻¹ | 23.5 µM | Dose-dependent effect | 68.7 s⁻¹ | 0.0057 µM | Active | inactive | 860 µM | 2.14 min⁻¹ | –
O=C1NC(=S)NC(=O)C1=Cc1cn(C(=O)c2ccc3ccccc3c2)c2ccc(Cl)cc12 | – | – | – | – | – | – | inactive | – | – | – | –
COc1ccc2c(c1)c(C=C1C(=O)NC(=S)NC1=O)cn2C(=O)c1ccc2ccccc2c1 | 50% | 0.021 min⁻¹ | 21.4 µM | Dose-dependent effect | 73 s⁻¹ | 0.0028 µM | Active | inactive | 1000 µM | 2.38 min⁻¹ | –
CCC[C@H](NC(=O)[C@@H]1[C@H]2CCC[C@H]2CN1C(=O)[C@@H](NC(=O)[C@@H](NC(=O)c1cnccn1)C1CCCCC1)C(C)(C)C)C(=O)C(=O)NC1CC1 | – | – | – | – | – | – | – | – | – | – | 85%
